Measured values pooled from the literature.
Each line is one published result; the experiments were not run side by side.
MAP2K6: Dual specificity mitogen-activated protein kinase kinase 6 (MAP2K6, Homo sapiens, UniProt P52564)

| Compound | target | observed | action | technique | tested at | quantity | value |
| --- | --- | --- | --- | --- | --- | --- | --- |
| COc1ncccc1-c1cnn2ccc(N3CCN(C(=O)OC(C)C)CC3)nc12 | MAP2K6 | binding |  | competition with immobilised ligand | 1 µM | remaining binding | 56% |
| Cc1nn(C)cc1-c1nc2c(N3CCN(Cc4ccc(Cl)cc4)CC3)c(Cl)cnc2[nH]1 | MAP2K6 | binding |  | competition with immobilised ligand | 1 µM | remaining binding | 73% |
| O=c1[nH]c2ccccc2n1C1CCN(Cc2ccc(-c3[nH]c4cc5ncnc5cc4nc3-c3ccccc3)cc2)CC1 | MAP2K6 | cell-free assay |  |  | 0.5 µM | remaining signal | 101% |
| Cn1cc(-c2cc(F)cc(N3CCn4c(cc5c4CCCC5)C3=O)c2CO)cc(Nc2ccc(N3CCN(C4COC4)CC3)cn2)c1=O | MAP2K6 | enzyme activity | inhibitor |  | 0.1 µM | inhibition | 4% |
| CC(C)(C)c1cc(C=C(C#N)C#N)cc(Br)c1O | MAP2K6 | enzyme activity | inhibitor |  | 0.5 µM | remaining activity | 107% |
| Cn1cncc1[C@](O)(COc1ccc(C#N)cc1-c1ccc(OC(F)(F)F)cc1)c1ccc(C#N)cc1 | MAP2K6 | cell-free assay |  | competition with immobilised ligand | 1 µM | remaining binding | 76% |
| Nc1ncc(-c2nc(N3CCOCC3)nc(N3CCOCC3)n2)c(C(F)F)n1 | MAP2K6 | binding |  | competition with immobilised ligand | 10 µM | remaining binding | 92% |
| Cn1cc(-c2cccc(N3CCc4c(sc5c4CC(C)(C)C5)C3=O)c2CO)cc(Nc2ccncn2)c1=O | Dual specificity mitogen-activated protein kinase kinase 6 (MAP2K6, Homo sapiens, UniProt P52564, S207E/T211E) | enzyme activity | inhibitor |  | 1 µM | inhibition | -4% |
| N#CC1(c2ccccn2)CCN(Cc2cc(C(=O)O)c(=O)n3ccccc23)CC1 | MAP2K6 | cell-free assay |  | competition with immobilised ligand | 1 µM | remaining binding | 99% |
